B1: tRNA (parent)
chain: GUUCCGUUGGCGUAAUGGUAACGCGUCUCCCUCCUAAGGAGAAGACUGCGGGUUCGAGUCCCGUACGGAACG

This is an account of results in the RNAGym collection of RNA variant scans (doi:10.1126/science.aae0568).

This sample holds only a part of the variants without activity.

In the data set the parent is B1. The experiment in a line: yeast fitness relative to wild type (ratio to wild type); higher = fitter; tRNA-Arg(CCU), competitive growth, 37 C, YPD. In short, it runs like this: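 Changes in genotype frequencies gave Darwinian fitness relative to wild type. Frequencies were read by 100-nucleotide paired-end sequencing of gene amplicons before and after pooled Saccharomyces cerevisiae strains, carrying tRNA-Arg(CCU) gene variants at the native locus, were competed in YPD at 37°C for 24 hours in six replicates. A genotype was kept only with ≥ 100 starting reads, and estimates < 0.5 were set to 0.5.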
On to GUUCCGUUGGCGUAAUGGUAAAGCGUCUCCCUCCUAAGGAGACGACUGCGGGUUCAAGUCCCGUACGGAACG, for which the yeast fitness came out at 0.853.
With GUUCCGUUGGCGUAAUGGUAAAGCGUGACACUCGUAAGGAGAAGACUCCGGGUUCGAGUCCCGUACGGAACG the figure was at most 0.5.
Regarding GUUCCGUUGGCGUAAUGGUAAAGCGUCUCCCUCCUAAGGAGAAGACUGCGGGUUCGAGUCCCGUACGGUCCG, the yeast fitness was determined as 0.685.
The same measure for GUUCCGUUGGCGUAAUGGUAAAGCGUUUCCCUCCUAAGGAGAAGACUGCGGGUUCACGUCCCGUACGGAACG: at most 0.5; for GUUCCGUUGGCGUAAUGGUAAAGGGUCUCCCUCCUGAGCAGAAGACUGCGGGUUUGAGUCCCGUAUGGAACG: 0.513.
GUUCCGUUGGCGUAAUGGUAAAGCGUGUCCCUCCUAAGGAGAUGACUGCGGGUUCGAGUACCGUACGGAACG: the yeast fitness was determined as 0.557.
With GUUCCGUUGGCGUAAUGGUAAAGCGUGUCCCUCCUAAGGAAAAGACUGCGGGUUCGAGUCCCGUACGGAACG, the yeast fitness stood at 0.614.
Regarding GUUCCGUUGGCGUAAUGGUAAAGCGUCUCCCUCCUAAGGAGAAGUCUGCGGGUUCGAGUCCCAUACGGAACG, the yeast fitness was found to be 0.558.
In the case of GUUCCGUUGGCGUAAUGGUAAAGCGUCUCCCUCCUAAGGAGUAAACUGCGGGUUCGAGUCCUGUACGGAACG, the yeast fitness was at most 0.5.
In the case of GUUCCGUUGGCGUAAUGGUAAAGCGUCUCCCUCCUAAGGAGAAGCCUGCGGGUUCGAGUCCCGUAGGGAACG, the yeast fitness turned out to be 0.691.
As for GUUCCGUUGGCGUAAUGGUAAAGCGUCUCCCUCCUAAGGAGAAGCCUGCGGGUUCGAGUCCCGUAAGGAACG, the yeast fitness is at most 0.5.
Consider GUUCCGUUGGCGUAAUGGUAAAGCGUCUCCCUCCUAAGGAGAAGACUGCGGGUUCGGGUACCGUACGGAACG, for which the yeast fitness is at most 0.5.
In the case of GUUCCGUUGGCGUAAUGGUAAAGCGUCUCCCUCCUAUGGAGAAAACUGCGGGUUCGAGUCCCGUACGGAGCG, the yeast fitness is at most 0.5.
With GUUCCGUUGGCGUAAUGGUAAAGCGUCUCCCUCCUAAGGAGAAGACUGCGGGUUCGAGUCCCGUACGGAUCG the figure was 1.01; with GUUCCGUUGGCGUAAUGGUAAAGCGUCUCCCUCCUAAGGAGAAGACUGCGGGUUCGAGUCCCGUACGGAGCG, 0.948; with GUUCCGUUGGCGUAAUGGUAAAGCGUCUCCCUCCUAAGGAGAAGACUGCGGGUUCGAGUCCCGUACGGACCG, 0.877.
The same measure for GUUCCGUUGGCGUAAUGGUAAAGCGUCUCCCUCCUAUGGAGAAGACUGCGGGUUCGAGUCCCGUACGGAACG: 0.578; for GUUCCGUUGGCGUAAUGGUAAAGUGUCUCCCUCCUAAGGAGAACACUACGGGUUCGAGUCCCGUACGGAACG: at most 0.5.
With GUUCCGUUGGCGUAAUGGUAAAGCGUAUCCCUCCUAAGGAGAAGACUGCGGCUUCGAGUCCCAUACGGAACG the figure was at most 0.5; with GUUCCGUUGGCGUAAUGGUAAAGAGCCUCCCUCCUAAGGAGAAGACUGCGGGUUCGAGUCCCGUAUGGAACG, at most 0.5.
As for GUUCCGUUGGCGUAAUGGUAAAGUGUCUCCCUCCUUAGGAGAAGACUGCGGGUUCGAGUCCCGUACGGAACG, the yeast fitness is at most 0.5.
For the variant GUUCCGUUGGCGUAAUGGUAAAGCGUCUCCCUCCUAAGGAGAUGACUGCGGGUUCGAGUACCGUGCGGAACG, the yeast fitness is 0.683.
With GUUCCGUUGGCGUAAUGGUAAAGCGUCUCCCUCCUAAGGAGACGACUGCGGGUUCGAGUCCCGUACGGAACG the figure was 0.694; with GUUCCGUUGGCGUAAUGGUAAAGCGUCUCCCUCCUAAGGAGAGGACUGCGGGUUCGAGUCCCGUACGGAACG, 0.809.
The same measure for GUUCCGUUGGCGUAAUGGUAAAGCGUCUCCCUCCUAAGGAGAAGCCCGCGGGUGCGAGUCCCGUACGGAACG: at most 0.5; for GUUCCGUUGGCGUAAUGGUAAAGAGUCUCCCUCCUAAGGAGAAGACUGCGGGUACGAGUCCCGUACGGAACG: at most 0.5.
The same measure for GUUCCGUUGGCGUAAUGGUAAAGCGUCUCCCUCCUAAGGAGAAGACUGCGGGUUCGAGUCCCGUACGGCGCG: 0.638.
On to GUUCCGUUGGCGUAAUGGUAAAGCGUCUACCUCCUAAGGAGAAGACUGCGGGUUCGAGUCCCGUACGGAACG, for which the yeast fitness was 0.636.
The same measure for GUUCCGUUGGCGUAAUGGUAAAGGGUCUCCCUCCUAAGGAGAAGCCUGCGGGUUCGAGUCCCGUACGGAACG: 0.564.
The same measure for GUUCCGUUGGCGUAAUGGUAAAGGGUCUCCCUCCUCAGGAGAAGACUGCGGGUUCGAGUCCCGUAUGGAACG: 0.692; for GUUCCGUUGGCGUAAUGGUAAAGCGUAUCCCUCCUAAGGAGAAGACUGCGGGUUCGAGCCCCGUACGGAACG: 0.586.
The same measure for GUUCCGUUGGCGUAAUGGUAAAGUGUCUCCCUCCUAAGGAGAAGACUGCGGGUUCGAGUCCCGUACGGAACG: 0.74.
For the variant GUUCCGUUGGCGUAAUGGUAAAGAGCCUCCCUCCUAAGGAGAAGACUGCGGGUUCGAGUGUCGUACGGAACG, the yeast fitness is at most 0.5.
As for GUUCCGUUGGCGUAAUGGUAAAGCGUCUACCUCCUAAGGAGAUGACUGCGGGUUCGAGUCCCGUACGGAACG, the yeast fitness was at most 0.5.
With GUUCCGUUGGCGUAAUGGUAAAGCGUCUCCCUCCUAAGGAGAAGACUGCGGGUUCGAGUCCCGUACGGCACG the figure was 0.874.
For the variant GUUCCGUUGGCGUAAUGGUAAAGGGUCUCCCUCCUGAGCAGAAGACUGCGGGUUUGAGUCCCGUACGGAACG, the yeast fitness was at most 0.5.
The same measure for GUUCCGUUGGCGUAAUGGUAAAGCGUGUCCCUCCUGAGGAGAAGACUGCGGGUUCGAGUCCCGUACGGAACG: at most 0.5.
As for GUUCCGUUGGCGUAAUGGUAAAGCGUCUCCCUCCUAAGGAGAAGACUGCGGGUUCGGGUCCCGUACGGAACG, the yeast fitness was found to be 0.916.
